According to ChEMBL document CHEMBL4732262, “Identification of two novel thiophene analogues as inducers of autophagy mediated cell death in breast cancer cells” (Bioorg Med Chem, 2021):
Calls of active or inactive are those of the source. No cut-off for these calls is given here.

Columns and labels:
MDA-MB-231 [1] = assay: Induction of apoptosis in human MDA-MB-231 cells assessed as necrotic cells at 2.5 uM after 24 hrs by annexin V-FITC/Propidium iodide staining based flow cytometric analysis (reference value: 0.65%); format: functional
MCF7 [2] = assay: Induction of apoptosis in human MCF7 cells assessed as change in Bax protein expression at 2.5 uM after 24 hrs by Western blot analysis; format: functional, cell-based
Procedure, shortened: (§1)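 MCF7 or MDA-MB-231 cells given 2.5 µM or DMSO for 24 h, then lysed in RIPA buffer. Immunoblots probed overnight at 4 °C, followed by infrared-labelled secondary antibody for 1 h at 37 °C. Bands imaged and quantified densitometrically, with GAPDH as loading control. Representative of two independent experiments.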

MCF7 [3] = assay: Induction of autophagy in human MCF7 cells assessed as increase in CHOP mRNA expression at 2.5 uM after 24 hrs by RT-PCR analysis; format: functional, cell-based
MCF7 [4] = assay: Induction of autophagy in human MCF7 cells assessed as LC3-2 to LC3-1 protein ratio at 5 uM after 24 hrs by Western blot analysis (reference value: 0.22 to 0.8); format: functional
MCF7 [5] = assay: Induction of autophagy in human MCF7 cells assessed as increase in p62 degradation level after 24 hrs by Western blot analysis; format: functional, cell-based; settings: dose 1.25-5 µM
Procedure, shortened: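 Dose series in MCF7 cells (~5 × 10^6): 0, 1.25, 2.5 and 5 µM compound for 24 h, DMSO control. Lysates immunoblotted for p62 and LC3, GAPDH loading control, with infrared densitometry. At least two independent experiments.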

MCF7 [6] = assay: Induction of autophagy in human MCF7 cells assessed as increase in GABARAPL1 mRNA expression at 2.5 uM after 24 hrs by RT-PCR analysis; format: functional, cell-based
Procedure, shortened: (§2)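 MCF7 cells given 2.5 µM or DMSO for 24 h. Total RNA extracted with TRIzol and reverse-transcribed, then SYBR Green qPCR across 34 autophagy-regulatory genes (95 °C 10 min; 40 cycles of 95 °C 15 s and 60 °C 1 min). Relative expression by 2^-ΔΔCt against housekeeping genes and DMSO control, shown as log2. Two independent experiments.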

MCF7 [7] = assay: Induction of apoptosis in human MCF7 cells assessed as increase in cleaved-PARP protein expression after 24 hrs by Western blot analysis; format: functional, cell-based; settings: dose 1.25-5 µM
MCF7 [8] = assay: Induction of autophagy in human MCF7 cells assessed as increase in GABARAP mRNA expression at 2.5 uM after 24 hrs by RT-PCR analysis; format: functional, cell-based; procedure, shortened: as §2
MCF7 [9] = assay: Induction of autophagy in human MCF7 cells assessed as increase in IRE1 mRNA expression at 2.5 uM after 24 hrs by PCR microarray analysis; format: functional, cell-based
Procedure, shortened: (§3)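 MCF7 cells given 2.5 µM or DMSO for 24 h. cDNA run on an Unfolded Protein Response RT2 Profiler PCR array. Changes computed by 2^-ΔΔCt (log2) against control, normalised to the mean of ACTB, B2M, GAPDH, HPRT1 and RPLPO.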

MCF7 [10] = assay: Induction of apoptosis in human MCF7 cells assessed as change in Bcl-xL protein expression at 2.5 uM after 24 hrs by Western blot analysis; format: functional, cell-based; procedure, shortened: as §1
MCF7 [11] = assay: Cytotoxicity against human MCF7 cells assessed as reduction in cell viability at 25 to 100 uM after 24 hrs in presence of chloroquine by MTT assay; format: functional, cell-based; settings: dose 25-100 µM
Procedure, shortened: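 ~0.5 × 10^5 cells per well in six-well plates given 2.5 µM test agent together with chloroquine at 25, 50 or 100 µM, 24 h at 37 °C in humidified CO2. Viability read by MTT. Duplicate assays from two independent experiments, shown with SD.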

MCF7 [12] = assay: Induction of autophagy in human MCF7 cells expressing mCherry-tagged p62 assessed as reduction in p62 expression at 2.5 uM after 24 hrs by live-cell confocal microscopic analysis; format: functional, cell-based
Procedure, shortened: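 MCF7 cells were co-transfected with GFP-LC3 and mCherry-p62 constructs. 24 h later they were exposed to 2.5 µM compound, 50 µM chloroquine or DMSO for a further 24 h. Nuclei were stained with Hoechst 33342 and cells imaged by live-cell confocal microscopy. Two independent experiments.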

MCF7 [13] = assay: Induction of autophagy in human MCF7 cells assessed as increase in DDIT3 mRNA expression at 2.5 uM after 24 hrs by PCR microarray analysis; format: functional, cell-based; procedure, shortened: as §3
MCF7 [14] = assay: Induction of apoptosis in human MCF7cells assessed as reduction in number of cells at 2.5 uM by phase contrast microscopic method; format: functional, cell-based; settings: time 6-24 hrs, TDE = time-dependent effect
Procedure, shortened: (§4)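 ~5 × 10^4 cells in 6-well plates, either DMSO control or 2.5 µM. Morphology imaged at 0, 6, 12 and 24 h.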

MCF7 [15] = assay: Induction of autophagy in human MCF7 cells assessed as increase in ATG16L2 mRNA expression at 2.5 uM after 24 hrs by RT-PCR analysis; format: functional, cell-based; procedure, shortened: as §2
MCF7 [16] = assay: Induction of autophagy in human MCF7 cells assessed as increase in GADD34 mRNA expression at 2.5 uM after 24 hrs by RT-PCR analysis; format: functional, cell-based
MCF7 [17] = assay: Induction of apoptosis in human MCF7 cells assessed as increase in cell death at 2.5 uM after 24 hrs by EtBr/AO staining based fluorescence microscopic method; format: functional
Procedure, shortened: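 ~5 × 10^4 MCF7 cells on coverslips given 2.5 µM for 24 h, then PBS-washed and stained with 1:1 ethidium bromide/acridine orange (0.4 mg/ml each). Viewed by fluorescence microscopy, excitation 480 nm with a 515–530 nm barrier filter. Apoptotic, necrotic and viable cells scored from 200 cells per sample.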

MDA-MB-231 [18] = assay: Induction of apoptosis in human MDA-MB-231 cells assessed as reduction in number of cells at 2.5 uM by phase contrast microscopic method; format: functional, cell-based; settings: time 6-24 hrs, TDE = time-dependent effect; procedure, shortened: as §4
MCF7 [19] = assay: Induction of apoptosis in human MCF7 cells assessed as increase in cell death at 2.5 uM after 24 hrs by EtBr/AO staining based fluorescence microscopic method relative to tanshinone-2A; format: functional
Procedure, shortened: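 MCF7 cells (~5 × 10^4 per well, on coverslips) were left untreated (DMSO control) or treated at 2.5 µM for 24 h. Cells were PBS-washed, stained with 1:1 EtBr/AO (0.4 mg/ml each), washed and mounted, then viewed by fluorescence microscopy (480 nm excitation, 515-530 nm barrier filter). 200 cells per sample were scored apoptotic, necrotic or viable; percentages were taken relative to live cells.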

MCF7 [20] = assay: Induction of autophagy in human MCF7 cells assessed as increase in Bcl2L11 mRNA expression at 2.5 uM after 24 hrs by RT-PCR analysis; format: functional, cell-based; procedure, shortened: as §2
MCF7 [21] = assay: Cytotoxicity against human MCF7 cells assessed as reduction in cell viability after 24 hrs by MTT assay; format: functional, cell-based; settings: MCF7, 24 h
Procedure, shortened: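 Cells seeded ~5 × 10^3 per well in 96-well plates, exposed to 0–40 µM for 24 h. MTT added at 0.5 mg/ml for 3 h, formazan dissolved in DMSO, absorbance read at 540 nm. IC50 taken from plotted curves. Duplicate wells, two independent repeats. MCF7 grown in DMEM, MDA-MB-231 in RPMI, both with 10% FBS at 37 °C and 5% CO2.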

SMILES | Activity (MDA-MB-231 [1]) | Activity (MCF7 [2]) | Activity (MCF7 [3]) | Ratio (MCF7 [4]) | Activity (MCF7 [5]) | Activity (MCF7 [6]) | Activity (MCF7 [7]) | Activity (MCF7 [8]) | Activity (MCF7 [9]) | Activity (MCF7 [10]) | Activity (MCF7 [11]) | Activity (MCF7 [12]) | Activity (MCF7 [13]) | Activity (MCF7 [14]) | Activity (MCF7 [15]) | Activity (MCF7 [16]) | Activity (MCF7 [17]) | Activity (MDA-MB-231 [18]) | fold change (FC) (MCF7 [19]) | Activity (MCF7 [20]) | further results
O=C1C(=O)c2sccc2-c2ccccc21 | 26.8% | inactive | Active | 11.4 | Dose-dependent effect | Active | Dose-dependent effect | Active | Active | inactive | inactive | Active | Active | Tde | Active | Active | Active | Tde | 2 | Active | IC50 (MCF7 [21]): 1860 nM
O=C1C(=O)c2ccsc2-c2ccccc21 | 43.5% | inactive | Active | 34.1 | Dose-dependent effect | Active | Dose-dependent effect | Active | Active | inactive | inactive | Active | Active | Tde | Active | Active | Active | Tde | 2 | Active | IC50 (MCF7 [21]): 1940 nM
